Sampled rows, rich in hits. Any-hit rate of the full collection: about 3%.
TRPC4 potent: allosteric potentiators of mouse TRPC4 channel | AID 2227 | B-score at 10 µM | 310,000 tested, 0.42% active | Q9QUQ5 | HEK293 TRPC4beta/mu-opioid, DAMGO EC20, Fluo-4 Ca2+ flux; active compounds read high;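 active = B-score of calcium response area above 5 SD of library B-scores, with initial fluorescence ratio within 5 SD of library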;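 note: B-score of integrated fluorescence ratio over time as area under calcium response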
Kir21 block: inhibitors of mouse Kir2.1 inward-rectifier potassium channel; HEK293-Kir2.1, FluxOR thallium flux fluorescence; active compounds read low; B-score at 10 µM; 310,000 tested, 0.85% active; AID 1672;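 active = fluorescence ratio B-score at or below minus 3 SD of library scores, with starting-brightness B-score within 2 SD, cut at about -4.2 in these data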;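 note: channel flux triggered by added potassium and thallium sulfate stimulus; B-score of peak minus minimum fluorescence over baseline after thallium stimulus; more negative B-score means stronger Kir2.1 block with less thallium influx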
TRPC6 inh: mouse TRPC6 channel inhibition | Q61143 | HEK293-TRPC6, membrane potential dye, ACh-evoked depolarization; active compounds read low | B-score at 10 µM | 310,000 tested, 1.1% active | AID 2553;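 active = B-score under library mean minus 3 SD, initial fluorescence not abnormally high, positive integrated signal ratio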;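 note: B-score derived from integrated fluorescence ratio over the kinetic read; more negative B-score means stronger inhibition of depolarization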
TRPC4 inh: TRPC4 (mouse) channel inhibition | Q9QUQ5 | HEK293 TRPC4beta/mu-opioid, DAMGO-evoked Fluo4 calcium flux; active compounds read low | B-score at 10 µM | 300,000 tested, 0.39% active | AID 2247;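 active = B-score over 3 SD under the library average, no early fluorescence shift, positive overall ratio signal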
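Signal: kinetic Fluo4 fluorescence imaging of calcium influx. Material: stable TRPC4beta/mu-opioid receptor HEK293 cells. Probe or stimulus: DAMGO in two steps, submaximal then maximal.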
TRPC4 act: opens the mouse TRPC4 cation channel; Q9QUQ5; HEK293 TRPC4beta/mu-opioid, Fluo4 calcium fluorescence; active compounds read high; B-score at 10 µM; 310,000 tested, 0.49% active;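 active = B-score above 5 SD of library B-scores, and initial fluorescence ratio not above library mean plus 5 SD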;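 note: positive B-score marks a calcium rise read as TRPC4 activation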
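System – HEK293 cells stably co-expressing mouse TRPC4beta and mu-opioid receptor · Signal – Fluo4 calcium-sensitive dye fluorescence, kinetic, 1 Hz baseline · Benchmarks – buffer (low) and maximal DAMGO (high) · Read-out – B score of integrated fluorescence ratio per well · Incubation – dye loading 45 min room temperature, 110 s kinetic read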
TRPC6 activator: activators of mouse TRPC6 channel; Q61143; HEK293-TRPC6 membrane potential dye fluorescence; active compounds read high; B-score at 10 µM; 310,000 tested, 0.13% active; AID 2550;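 active = B-score of the integrated fluorescence ratio above library mean plus 3 SD, and starting fluorescence ratio within library mean plus 5 SD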;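 note: higher score means more depolarization so channel activation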
* marks the source's active call; other numbers are inactive results; i = inactive.

SMILES	TRPC4 potent	Kir21 block	TRPC6 inh	TRPC4 inh	TRPC4 act	TRPC6 activator
CCn1c(=O)n(CCOC)c(=O)c2c3c(sc21)CCCC3	i	-1.1	i	-6*	i	i
N#CC1=C(N)C(C#N)(C#N)C(c2cccnc2)C2CC(c3ccccc3)CC=C12 (stereo unspecified)	36*	1.4	i	i	i	i
Cc1ccc(S(=O)(=O)NCCNc2ccccc2[N+](=O)[O-])cc1	i	-4.3*	i	i	i	i
COc1ccc(C(=O)C2CCCN(Cc3ccc4nonc4c3)C2)c(OC)c1 (stereo unspecified)	i	-5.2*	i	-6*	i	i
CCOc1ccc(Br)cc1C(=O)N/N=C/c1cccc(C)n1	i	0.29	i	i	i	i
CCN(CC(=O)NCc1cccs1)C(=O)CCC(=O)c1ccc(C)cc1	i	-0.21	i	i	i	i
COc1ccc(OC)c(CNC(=O)CCn2nc(C)c3c(C)n(-c4ccccc4)nc3c2=O)c1	i	-0.82	i	i	i	i
CC(=Nc1ccc(C)cc1)c1sc2ccccc2c1O	i	1.1	i	-6*	i	i
O=C(/C=C/c1cccc(F)c1)NC1CCN(Cc2ccccc2)CC1	i	-4.7*	i	i	i	i
Cc1[nH]c2ccc(C(=O)OC(C)C(=O)N(C)c3ccccc3)cc2c1C (stereo unspecified)	i	-0.11	i	-7*	i	i
O=C(NCCCN1CCN(CCCNC(=O)c2ccc3c(c2)OCO3)CC1)c1ccc2c(c1)OCO2	i	0.1	i	i	138*	i
O=[N+]([O-])c1ccc(N2CCN(C(=S)Nc3ccc(F)cc3F)CC2)cc1	i	0.65	i	i	i	i
O=C1CC(c2cccc([N+](=O)[O-])c2)c2ccc3ccccc3c2N1 (stereo unspecified)	11*	1	i	i	i	i
O=c1c2ccccc2oc2ccc(NCCCn3ccnc3)cc12	i	0.88	i	i	i	i
COc1ccccc1-c1cc(-c2ccccc2)nc(=O)[nH]1	21*	0.76	i	i	i	i
Cc1ccc(CC(CC(=O)O)C(=O)NCC23CC4CC(CC(C4)C2)C3)cc1 (stereo unspecified)	14*	0.93	i	i	i	i
COc1ccc(OC)c(-n2c(CN3CCC(C(N)=O)CC3)nc3ccccc3c2=O)c1	i	-1.3	i	i	i	i
S=C(NCc1ccccc1)NCc1ccccn1	i	1.2	i	i	i	i
Cc1oc(-c2ccc(Cl)cc2)nc1CS(=O)CC(=O)NCCN1CCCCCC1 (stereo unspecified)	i	-0.28	i	i	i	i
O=C(C#Cc1ccccc1)c1ccco1	i	-2.9	i	i	i	i
Cc1ccc(C)c(NC(=O)CN(C)C(=O)Cn2c(=O)oc3ccccc32)c1	i	-0.1	i	i	i	i
CC[C@H](C)[C@@H](CNC)NC[C@@H](Cc1ccc(O)cc1)NCC(C)(C)C	i	0.63	i	i	i	i
COc1cccc(OCCOCC(O)CN2CCN(Cc3ccc(Cl)cc3)CC2)c1 (stereo unspecified)	i	-1.9	i	i	i	i
CC(=O)c1ccccc1C(=O)N1CCCC(C(=O)c2ccc(C(F)(F)F)cc2)C1 (stereo unspecified)	i	1.9	i	i	i	i
Cc1nc2c(C(=O)NCc3ccco3)cnn2c(C)c1Cc1ccc(F)cc1Cl	i	2.6	i	i	i	i
SMILES	TRPC4 potent	Kir21 block	TRPC6 inh	TRPC4 inh	TRPC4 act	TRPC6 activator
O=C(c1ccc(OC2CCN(CCCc3ccccc3)CC2)cc1)N1CCCC1	i	-5.9*	i	i	i	i
Cc1cc(NCc2ccccc2)nc(N2CCOCC2)n1	i	1.3	i	-6*	i	i
CN1CCN(c2ccc(S(=O)(=O)N3CCCCC3)cc2NC(=O)c2ccc3ccccc3c2)CC1	i	-1.1	i	i	i	i
CCCn1c(-c2ccc(OC)cc2)nc2ccccc21	i	-4.5*	i	i	i	i
CCOC(=O)c1c(NC(=O)CSc2nnnn2-c2ccccc2)sc2c1CC(C)(C)NC2(C)C	i	-1.5	i	i	i	i
O=C(CC1CCCC1)N1CCCC(Nc2ccc(F)cc2)C1 (stereo unspecified)	i	-3.5	i	i	i	i
O=c1c2ccccc2nc(SCc2nc3ccccc3s2)n1CCCO	i	0.08	i	i	i	i
O=C(COC(=O)c1ccc(Br)o1)Nc1cccc(S(=O)(=O)N2CCCCCC2)c1	i	2.5	i	i	i	i
CC(=O)Nc1cccc(C(=O)OC(C(=O)c2ccc(C)cc2)c2ccccc2)c1 (stereo unspecified)	17*	-0.32	i	i	i	i
CCCCN(C(=O)c1ccc(C)cc1)c1c(N)n(CCC)c(=O)[nH]c1=O	i	-1.9	i	i	i	i
Cc1csc(NC(=O)CSc2nnc(NC(=O)NC(C)(C)C)s2)n1	i	0.78	i	i	i	i
O=C(NC(=S)NNC(=O)c1ccccc1[N+](=O)[O-])c1ccc(Br)cc1	i	0	i	i	142*	i
Clc1ccc2c(c1)CCc1cccnc1C2=C1CCNCC1	i	-1.4	-6*	i	i	i
Cc1[nH]c2ccccc2c1SCC(=O)N1CCCc2ccccc21	i	-7.8*	i	i	i	i
Cc1nc(Cl)nc(N(C)c2ccccc2)c1[N+](=O)[O-]	i	0.28	i	-6*	i	i
Fc1ccccc1Sc1ccccc1CNC1=NCCN1	i	-2.5	i	-6*	i	i
COC(=O)[C@@]12CCCCN1[C@H](c1ccc(-c3ccc(OC)cc3)cc1)[C@@H]1C(=O)N(C)C(=O)[C@@H]12	13*	-1.7	i	i	i	i
COc1ccc(OC)c(/C=N/n2c(-c3n[nH]c4c3CCC4)n[nH]c2=S)c1	i	-0.83	i	i	i	i
COCCN(C(=O)COC(=O)CCCOc1ccc(OC)cc1)c1c(N)n(Cc2ccccc2)c(=O)[nH]c1=O	i	-0.26	i	i	i	i
O=C(NN1C(=O)C2C3C=CC(C3)C2C1=O)c1ccccc1 (stereo unspecified)	i	0.01	i	i	i	i
C/C(=N\NC(=O)COc1ccc(C(C)(C)C)cc1)c1ccc(N2CCOCC2)cc1	i	2	i	i	i	i

Assay outcomes from PubChem.
